What was measured:
[1] = Half-life period determined in water at room temperature.; assay type: ADME
HEp-2 = test: Concentration that produces 50 % inhibition of cloning of H.Ep.-2 cells in suspension culture, over a 12-day period; assay type: functional, cell-based; conditions: Homo sapiens, HEp-2, 288 h; read-out: I50
How it was run: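 H.Ep.-2 cells tested by cloning over a 12-day period. I50 is the concentration giving 50% inhibition of colony formation relative to untreated control growth.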

L1210 = test: Concentration that produces 50 % inhibition of proliferation of L1210 cells in suspension culture in 48 h,; assay type: functional, cell-based; conditions: Mus musculus, L1210, 48 h; read-out: I50
How it was run: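 L1210 cells grown in suspension culture for 48 h with compound. I50 is the concentration giving 50% inhibition of proliferation relative to control growth.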

Mus musculus [2] = test: Activity against P388 leukemia was determined in vivo. The percent increase in life span at a compound dose of 25 mg/kg.; assay type: functional
How it was run: (§1)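 P388 leukemia in vivo; dosing given as a single injection on days 1-5. Read-out is the percent increase in life span relative to untreated controls.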

[3] = Ratio of the cytotoxic concentrations (I50''s) against H.Ep.-2 and L1210 cells.; assay type: functional
Mus musculus [4] = test: Activity against P388 leukemia was determined in vivo. The percent increase in life span at a compound dose of 100 mg/kg.; assay type: functional; how it was run: as §1
Mus musculus [5] = test: Activity against P388 leukemia was determined in vivo. The percent increase in life span at a compound dose of 12.5 mg/kg.; assay type: functional; how it was run: as §1
Mus musculus [6] = test: Activity against P388 leukemia was determined in vivo. The percent increase in life span at a compound dose of 50 mg/kg.; assay type: functional; how it was run: as §1
[7] = Ratio of the cytotoxic concentrations (I50's) against H.Ep.-2 and L1210 cells.; assay type: functional
Mus musculus [8] = test: Activity against P388 leukemia was determined in vivo. The percent increase in life span at a compound dose of 200 mg/kg.; assay type: functional; how it was run: as §1

Cc1cn(C2CC(O)C(CCC(=O)CI)O2)c(=O)[nH]c1=O (stereo not given)
half-life [1]: 240 min | IC50 (HEp-2): 17 µM | IC50 (L1210): 20 µM | ILS at 25 mg/kg (Mus musculus [2]): 16% | Ratio [3]: 16

Cc1cn(C2CC(O)C(C(=O)Nc3ccc(C(=O)CCl)cc3)O2)c(=O)[nH]c1=O (stereo not given)
half-life [1]: > 3120 min | IC50 (HEp-2): 30 µM | IC50 (L1210): 28 µM | ILS at 100 mg/kg (Mus musculus [4]): 14% | Ratio [3]: 14

Cc1cn(C2CC(O)C(CCC(=O)CBr)O2)c(=O)[nH]c1=O (stereo not given)
half-life [1]: 108 min | IC50 (HEp-2): 55 µM | IC50 (L1210): 110 µM | ILS at 12.5 mg/kg (Mus musculus [5]): 16% | Ratio [3]: 16

Cc1cn(C2CC(O)C(CCC(=O)CCl)O2)c(=O)[nH]c1=O (stereo not given)
half-life [1]: > 3120 min | IC50 (HEp-2): 25 µM | IC50 (L1210): 66 µM | ILS at 50 mg/kg (Mus musculus [6]): 10% | Ratio [7]: 10

Cc1cn(C2CC(O)C(CNC(=O)c3ccc(C(=O)CBr)cc3)O2)c(=O)[nH]c1=O (stereo not given)
half-life [1]: 60 min | IC50 (HEp-2): > 40 µM | IC50 (L1210): > 70 µM | ILS at 50 mg/kg (Mus musculus [6]): 15% | Ratio [3]: 15

Cc1cn(C2CC(O)C(C(=O)Nc3ccc(C(=O)CBr)cc3)O2)c(=O)[nH]c1=O (stereo not given)
half-life [1]: 240 min | IC50 (HEp-2): 12 µM | IC50 (L1210): 6 µM | ILS at 200 mg/kg (Mus musculus [8]): 38% | Ratio [3]: 38

Cc1cn(C2CC(O)C(C(=O)Nc3ccc(C(=O)CI)cc3)O2)c(=O)[nH]c1=O (stereo not given)
half-life [1]: 780 min | IC50 (HEp-2): 29 µM | IC50 (L1210): 8 µM | ILS at 25 mg/kg (Mus musculus [2]): 5% | Ratio [3]: 5

— ChEMBL document CHEMBL1122739, “Potential inhibitors of nucleotide biosynthesis. 2. Halomethyl ketone derivatives of pyrimidine nucleosides” (J Med Chem, 1984)
